INS promoter act: TRM-6 insulin promoter activation | AID 1296 | activation, % at 2 µM | TRM-6 cells, insulin promoter eGFP reporter, imaging; plate-scaled: unstimulated 0, stimulated control 100 | 130,000 tested, 0.81% active;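 active = activation at 2 µM above a set limit, confirmed on inspection of the cell images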;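 note: share of cells whose green reporter signal exceeds an intensity cutoff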
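Test system: human fetal islet-derived TRM-6 cells with tamoxifen-inducible insulin promoter–eGFP reporter; schedule: overnight tamoxifen, then two-day compound incubation at 37 °C; measured by: high-content imaging of fixed cells with Hoechst nuclear stain; evaluation: percent cells above green-intensity threshold, converted to percent activation versus plate controls; control set: stimulated and unstimulated wells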
The depositor's hits bear a star. Shown is part of a subset that was picked to be rich in hits.

SMILES	INS promoter act
COc1ccc(C(=O)NNC2CC(=O)N(Cc3ccc(Cl)cc3)C2=O)cc1OC (stereo unspecified)	-3.2
COc1ccc(NC(=O)CC#N)cc1OC	5.4
COC(=O)c1[nH]c2ccccc2c1NC(=O)CN1CCN(C(=O)c2ccco2)CC1	-90.9
Cc1cccc(NC(=O)C2CCCN(S(=O)(=O)c3cccc4nsnc34)C2)c1 (stereo unspecified)	0.0
COc1ccc(-c2cn(/N=C/c3ccc(Cl)cc3Cl)c(N)n2)cc1	5.7
CCCN(CCC)CCCOC(=O)c1ccc(Cl)cc1Cl	3.1
O=C(Oc1ccccc1)c1c(Cl)cccc1P(=O)(O)O	-9.1
CCN(CC)C(=O)c1ccc(C)c(Br)c1	356.3
Cc1cc(NC(=O)COC(=O)c2oc3c(ccc4ccccc43)c2C)no1	415.4*
CC1(C)COC(c2coc3ccccc3c2=O)OC1	-100.0
N#Cc1c(N2CCN(C(=O)c3ccco3)CC2)nc(-c2ccccc2)c2c1CCCC2	-71.4
CCOC(=O)C1CCCN(C(=O)CCc2ccccc2)C1 (stereo unspecified)	-77.8
c1ccc(-c2nnc(-c3ccccc3)o2)cc1	4.7
COc1ccc(C(=O)OCC(=O)Nc2ccc(F)cc2F)cc1OC	-2.6
Cn1cc(CNC(=O)C23CC4CC(CC(C4)C2)C3)cn1	-5.3
Cc1ccc(C(=O)NCC(=O)OCC(=O)/C=C2\N(C)c3ccccc3C2(C)C)cc1C	-6.7
NC(=O)C1(N2CCCCC2)CCN(C(=O)CSc2nc3ccccc3o2)CC1	0.0
Cc1ccc(N=Nc2ccc(O)c3ncccc23)cc1	123.1
CC(=O)c1cccc(NC(=O)N2CCCC2C(=O)NCc2ccc3c(c2)OCO3)c1 (stereo unspecified)	8.3
Cc1cccc(-n2c(CNC(=O)c3ccccc3)nnc2SCC(=O)Nc2nccs2)c1	0.0
Cc1nn(-c2ccccc2)c(C)c1NC(=O)COc1ccc(F)cc1Cl	8.1
S=c1[nH]nc(Cc2sc(-c3ccccc3)nc2-c2ccccc2)o1	-9.7
Cc1csc(NC(=O)CSc2ccc(-c3ccccn3)nn2)n1	8.3
COc1ccc(NC(=O)CSc2nnnn2C)cc1	-7.1
Cc1cccc2c1N1C(=O)c3c(C(=O)O)cccc3C1CC2C (stereo unspecified)	132.6
SMILES	INS promoter act
CCN(CC)CCn1cnc2c([nH]c3cccc(OC)c32)c1=O	-9.5
COCCNC(=S)NC(=O)c1ccc(C(C)(C)C)cc1	-5.9
COc1ccc(-c2noc(CCC(=O)N3CCC(C)CC3)n2)cc1	113.3
Cc1ccc(C=C2C(=O)c3ccccc3C2=O)s1	321.7*
O=C(NC(=S)Nc1ccc2c(c1)C(=O)c1ccccc1C2=O)c1ccc(F)cc1	-6.7
CC(C)(C)C1CCC(OC(=O)C[N+]2(C)CCCCC2)CC1 (stereo unspecified)	200.0*
CCOC(=O)c1sc2nc(-c3cccnc3)ccc2c1N	-71.4
O=C(N/N=C/c1c(Nc2cccc(C(F)(F)F)c2)nc2ccccn2c1=O)c1ccccc1	-7.3
CCn1nnnc1SCC(=O)NC1CCCC1	-2.8
Cc1ccc(CNC(=O)CCS(=O)(=O)c2ccc(Br)s2)cc1	-4.2
O=C(/C=C/c1ccccc1)Nc1cccc(S(=O)(=O)Nc2ccccc2F)c1	-7.7
O=C(CCn1cnc2ccccc2c1=O)Nc1nc2c(s1)CCCC2	510.0*
COc1cc(C(=O)N2CCN(C(=O)COc3ccc4ccccc4c3)CC2)cc(OC)c1OC	9.7
O=C(CSCc1ccc(F)cc1)NCc1ccco1	3.6
O=c1[nH]c(Cn2nnc(-c3ccccc3)n2)nc2scc(-c3ccccc3)c12	9.1
Cc1cccc(C)c1NC(=S)N=Nc1c(O)n(C)c2ccc(S(=O)(=O)N3CCOCC3)cc12	514.3*
CSc1ccc(Cl)c(C(=O)OCC(=O)N2CCOCC2)c1	7.1
CC(=O)c1ccc(NC(=O)N2CCN(c3cccc(Cl)c3)CC2)cc1	-9.5
O=C(CCNC(=O)c1ccccc1)Nc1ccc(F)c(Cl)c1	6.1
CCN(CC)S(=O)(=O)c1ccc(NC2c3ncccc3C(=O)N2Cc2ccccc2)cc1 (stereo unspecified)	7.1
CCOC(=O)c1c(C)n(C)c2ccc(OC)c(NC(=O)CCN3CCSCC3)c12	7.1
Cc1csc(NC(=O)c2cc3c(C)nn(Cc4ccccc4Cl)c3s2)n1	-7.7
CC(C)NC(=O)CC(=O)N/N=C/c1ccc(F)cc1	-6.8
O=C(Nc1nnc(-c2cccs2)o1)c1ccc(S(=O)(=O)N2CCOCC2)cc1	5.6
CC1CCCC(NC(=O)COC(=O)CCSc2ccccc2)C1C (stereo unspecified)	0.0
SMILES	INS promoter act
CCn1c(=NC(=O)CSC(C)=O)sc2cc(F)ccc21	79.3*
COc1ccc(CNC(=O)Cc2nn(C)c(=O)c3ccccc23)cc1	2.6
CCN(CC)S(=O)(=O)c1ccc(Cl)c(C(=O)OC)c1	2.7
COc1ccc2[nH]c(=O)c(CN(C(=O)c3ccccn3)c3ccccc3)cc2c1	200.0*
COc1ccc(C(=O)OCC(=O)Nc2ccc(OC(F)F)cc2)c(OC)c1	-2.7
COc1ccc(COn2c(=O)c(C)[n+]([O-])c3ccccc32)cc1OC	86.5*
Cc1noc(C)c1CSc1ccc2ccccc2n1	104.9*
CN(C)C(=O)CN(c1ccc2c(c1)OCO2)S(C)(=O)=O	-71.4
CCC(=O)Oc1ccc(C(=O)Nc2ccc3c(c2)C(=O)N(C2CCCCC2)C3=O)cc1	6.9
CCCCc1nnc(NC(=O)CSc2nc(=O)cc(N)n2-c2cccc(C)c2)s1	-2.8
Cc1cc(C(F)(F)F)nc(SCC(=O)NC2CC3CCC2C3)n1 (stereo unspecified)	431.4*
Cc1ccc(C(=O)Nc2c(C(=O)N3CCOCC3)cnn2-c2ccccc2)cc1	2.6
CCOC(=O)CC(=O)CSc1ncnc2c1cnn2-c1ccccc1	-100.0
Cc1ccc(C)c(OC(=O)c2cncc(Br)c2)c1	0.0
Nc1nc(SCC(=O)Nc2ccc(Br)cc2F)n[nH]1	-75.0
O=C(CCS(=O)(=O)Cc1ccccc1)Nc1nc2c(s1)CCCC2	9.7
CCOCCCNc1nc2c(C)cccn2c(=O)c1/C=C1\SC(=S)N(CC(C)C)C1=O	222.6*
O=C(CSc1nncs1)Nc1ccc2c(c1)OCO2	8.3
CCOc1cc(S(=O)(=O)n2nc(C)cc2C)ccc1F	-50.3
CC(Oc1ccc(Cl)cc1Cl)c1ccn[nH]1 (stereo unspecified)	305.7*
O=C(Cn1cc(C(=O)c2ccco2)c2ccccc21)NCc1ccco1	97.3*
O=C(Nc1nnc(-c2ccccc2Cl)o1)c1ccc(S(=O)(=O)N2CCCCCC2)cc1	400.0*
Cn1cnnc1SCC(=O)Nc1ccc(OCc2ccccc2)cc1	0.0
COCc1nnc(N)s1	6.1
O=C(OC1CCCCC1=O)c1ccc(S(=O)(=O)Nc2ccccc2)cc1 (stereo unspecified)	-8.6
CCOC(=O)C1C(=O)CC(C)(O)C(C(=O)OCC)C1c1ccc(C)s1 (stereo unspecified)	7.7
Cc1c(OCC(=O)OC(C)C)ccc2c3c(c(=O)oc12)CCC3	6.7
Fc1ccc(Cc2nnc(-c3cccs3)o2)cc1	-62.5

Assay outcomes from PubChem BioAssay.
